# Assay results published in ChEMBL document CHEMBL1126014, “New conformationally restricted 99mTc N2S2 complexes as myocardial perfusion imaging agents” (J Med Chem, 1992).
# Tests used:
# [1] = tested on: Rattus norvegicus; test: Heart by blood ratio of the radiolabeled compound (2-5 uCi) in rat 65 mins after i.v. administration; conditions: in vivo, iv
# [2] = tested on: Rattus norvegicus; test: Biodistribution of the radiolabeled compound (2-5 uCi) in rat skin 15 mins after i.v. administration; type: ADME, organism-based, Zone of skin; conditions: in vivo, iv, 0.25 h
# In short: (§1)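 Rats given the 99mTc complex iv. At set times, blood was drawn by cardiac puncture and the animals were killed at once by cardiectomy. Organs were excised, weighed and gamma-counted. Percent dose per organ was found by comparing tissue radioactivity with suitable dilutions of the injected dose.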
# [3] = tested on: Rattus norvegicus; test: Biodistribution of the radiolabeled compound (2-5 uCi) in rat spleen 2 mins after i.v. administration; type: ADME, organism-based; conditions: in vivo, iv
# In short: as §1
# [4] = tested on: Rattus norvegicus; test: Biodistribution of the radiolabeled compound (2-5 uCi) in rat heart 2 mins after i.v. administration; type: ADME, organism-based; conditions: in vivo, iv
# In short: as §1
# [5] = tested on: Rattus norvegicus; test: Biodistribution of the radiolabeled compound (2-5 uCi) in rat lung 15 mins after i.v. administration; type: ADME, organism-based; conditions: in vivo, iv, 0.25 h
# In short: as §1
# [6] = tested on: Rattus norvegicus; test: Biodistribution of the radiolabeled compound (2-5 uCi) in rat heart 15 mins after i.v. administration; type: ADME, organism-based; conditions: in vivo, iv, 0.25 h
# In short: as §1
# [7] = tested on: Rattus norvegicus; test: Biodistribution of the radiolabeled compound (2-5 uCi) in rat kidney 2 mins after i.v. administration; type: ADME, organism-based; conditions: in vivo, iv
# In short: as §1
# [8] = tested on: Rattus norvegicus; test: Biodistribution of the radiolabeled compound (2-5 uCi) in rat muscle 2 mins after i.v. administration; type: ADME, organism-based, Muscle tissue; conditions: in vivo, iv
# In short: as §1
# [9] = tested on: Rattus norvegicus; test: Heart/blood ratio of the radiolabeled compound (2-5 uCi) in rat 15 mins after i.v. administration; conditions: in vivo, iv, 0.25 h
# [10] = tested on: Rattus norvegicus; test: Biodistribution of the radiolabeled compound (2-5 uCi) in rat kidney 15 mins after i.v. administration; type: ADME, organism-based; conditions: in vivo, iv, 0.25 h
# In short: as §1
# [11] = tested on: Rattus norvegicus; test: Biodistribution of the radiolabeled compound (2-5 uCi) in rat liver 2 mins after i.v. administration; type: ADME, organism-based; conditions: in vivo, iv
# In short: as §1
# [12] = tested on: Rattus norvegicus; test: Biodistribution of the radiolabeled compound (2-5 uCi) in rat muscle 15 mins after i.v. administration; type: ADME, organism-based, Muscle tissue; conditions: in vivo, iv, 0.25 h
# In short: as §1
# [13] = tested on: Rattus norvegicus; test: Biodistribution of the radiolabeled compound (2-5 uCi) in rat kidney 65 mins after i.v. administration; type: ADME, organism-based; conditions: in vivo, iv
# In short: as §1
# [14] = tested on: Rattus norvegicus; test: Biodistribution of the radiolabeled compound (2-5 uCi) in rat heart 65 mins after i.v. administration; type: ADME, organism-based; conditions: in vivo, iv
# In short: as §1
# [15] = Partition coefficient in buffer containing 0.1 M NaCl; type: ADME; conditions: octanol/water
# In short: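 Octanol/buffer partition: the 99mTc complex was shaken with 3 g 1-octanol plus 3 g 50 mM phosphate pH 7.4 containing 0.1 M NaCl. Vortexing was 3 × 1 min at room temperature, followed by 5 min centrifugation. Weighed samples from both layers were gamma-counted. Ratio = octanol counts/g over aqueous counts/g.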
# [16] = tested on: Rattus norvegicus; test: Biodistribution of the radiolabeled compound (2-5 uCi) in rat spleen 65 mins after i.v. administration; type: ADME, organism-based; conditions: in vivo, iv
# In short: as §1
# [17] = tested on: Rattus norvegicus; test: Biodistribution of the radiolabeled compound (2-5 uCi) in rat blood 15 mins after i.v. administration; type: ADME, organism-based; conditions: in vivo, iv, 0.25 h
# In short: as §1
# [18] = tested on: Rattus norvegicus; test: Biodistribution of the radiolabeled compound (2-5 uCi) in rat skin 65 mins after i.v. administration; type: ADME, organism-based, Zone of skin; conditions: in vivo, iv
# In short: as §1
# [19] = tested on: Rattus norvegicus; test: Biodistribution of the radiolabeled compound (2-5 uCi) in rat liver 65 mins after i.v. administration; type: ADME, organism-based; conditions: in vivo, iv
# In short: as §1
# [20] = tested on: Rattus norvegicus; test: Biodistribution of the radiolabeled compound (2-5 uCi) in rat blood 2 mins after i.v. administration; type: ADME, organism-based; conditions: in vivo, iv
# In short: as §1
# [21] = tested on: Rattus norvegicus; test: Heart by blood ratio of the radiolabeled compound (2-5 uCi) in rat 2 mins after i.v. administration; conditions: in vivo, iv
# [22] = tested on: Rattus norvegicus; test: Biodistribution of the radiolabeled compound (2-5 uCi) in rat lung 65 mins after i.v. administration; type: ADME, organism-based; conditions: in vivo, iv
# In short: as §1
# [23] = tested on: Rattus norvegicus; test: Biodistribution of the radiolabeled compound (2-5 uCi) in rat brain 65 mins after i.v. administration; type: ADME, organism-based; conditions: in vivo, iv
# In short: as §1
# [24] = tested on: Rattus norvegicus; test: Biodistribution of the radiolabeled compound (2-5 uCi) in rat skin 2 mins after i.v. administration; type: ADME, organism-based, Zone of skin; conditions: in vivo, iv
# In short: as §1
# [25] = tested on: Rattus norvegicus; test: Biodistribution of the radiolabeled compound (2-5 uCi) in rat lung 2 mins after i.v. administration; type: ADME, organism-based; conditions: in vivo, iv
# In short: as §1
# [26] = tested on: Rattus norvegicus; test: Biodistribution of the radiolabeled compound (2-5 uCi) in rat liver 15 mins after i.v. administration; type: ADME, organism-based; conditions: in vivo, iv, 0.25 h
# In short: as §1
# [27] = tested on: Rattus norvegicus; test: Biodistribution of the radiolabeled compound (2-5 uCi) in rat spleen 15 mins after i.v. administration; type: ADME, organism-based; conditions: in vivo, iv, 0.25 h
# In short: as §1
# [28] = tested on: Rattus norvegicus; test: Biodistribution of the radiolabeled compound (2-5 uCi) in rat muscle 65 mins after i.v. administration; type: ADME, organism-based, Muscle tissue; conditions: in vivo, iv
# In short: as §1
# [29] = tested on: Rattus norvegicus; test: Biodistribution of the radiolabeled compound (2-5 uCi) in rat brain 2 mins after i.v. administration; type: ADME, organism-based; conditions: in vivo, iv
# In short: as §1
# [30] = tested on: Rattus norvegicus; test: Biodistribution of the radiolabeled compound (2-5 uCi) in rat blood 65 mins after i.v. administration; type: ADME, organism-based; conditions: in vivo, iv
# In short: as §1
# [31] = Partition coefficient in buffer containing 0.1 M NH4PF6; type: ADME; conditions: octanol/water
# In short: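 The 99mTc complex was mixed with 3 g each of 1-octanol and 50 mM phosphate buffer pH 7.4 containing 0.1 M NH4PF6. Tubes were vortexed three times for 1 min at room temperature and centrifuged 5 min. Weighed samples of each layer were gamma-counted. PC = counts per gram in octanol / counts per gram in aqueous.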
# [32] = tested on: Rattus norvegicus; test: Biodistribution of the radiolabeled compound (2-5 uCi) in rat brain 15 mins after i.v. administration; type: ADME, organism-based; conditions: in vivo, iv, 0.25 h
# In short: as §1
Compound,heart/blood ratio [1],Biodistribution [2] [dose/organ %],Biodistribution [3] [dose/organ %],Biodistribution [4] [dose/organ %],Biodistribution [5] [dose/organ %],Biodistribution [6] [dose/organ %],Biodistribution [7] [dose/organ %],Biodistribution [8] [dose/organ %],heart/blood ratio [9],Biodistribution [10] [dose/organ %],Biodistribution [11] [dose/organ %],Biodistribution [12] [dose/organ %],Biodistribution [13] [dose/organ %],Biodistribution [14] [dose/organ %],Partition coefficient [15],Biodistribution [16] [dose/organ %],Biodistribution [17] [dose/organ %],Biodistribution [18] [dose/organ %],Biodistribution [19] [dose/organ %],Biodistribution [20] [dose/organ %],also measured
CC(C)(S)CN1CCCN(CC(C)(C)S)CC1,4.8,5.16,0.41,0.42,0.28,0.38,19.37,9.08,3.33,15.9,25.92,6.98,4.26,0.37,1.19,0.22,1.14,6.8,15.23,3.57,heart/blood ratio [21]: 1.18; Biodistribution [22]: 0.23 dose/organ %; Biodistribution [23]: 0.007 dose/organ %; Biodistribution [24]: 7.45 dose/organ %; Biodistribution [25]: 0.56 dose/organ %; Biodistribution [26]: 27.48 dose/organ %; Biodistribution [27]: 0.26 dose/organ %; Biodistribution [28]: 8.66 dose/organ %; Biodistribution [29]: 0.04 dose/organ %; Biodistribution [30]: 0.77 dose/organ %; Partition coefficient [31]: 11.5; Biodistribution [32]: 0.01 dose/organ %
CC(C)(S)CN1CCN(CC(C)(C)S)CC1,1,14.13,0.57,0.21,0.23,0.1,15.71,10.67,0.5,9.43,31.81,10.12,1.09,0.07,1.09,0.08,2,7.13,20.2,7.16,heart/blood ratio [21]: 0.29; Biodistribution [22]: 0.12 dose/organ %; Biodistribution [23]: 0.003 dose/organ %; Biodistribution [24]: 6.65 dose/organ %; Biodistribution [25]: 0.62 dose/organ %; Biodistribution [26]: 29.63 dose/organ %; Biodistribution [27]: 0.25 dose/organ %; Biodistribution [28]: 5.06 dose/organ %; Biodistribution [29]: 0.03 dose/organ %; Biodistribution [30]: 0.7 dose/organ %; Partition coefficient [31]: 10.75; Biodistribution [32]: 0.01 dose/organ %
